Reference: ChEMBL document CHEMBL1687824, “Overexpression of patA and patB, which encode ABC transporters, is associated with fluoroquinolone resistance in clinical isolates of Streptococcus pneumoniae” (2011)
In brackets after ≈: the same amount, converted by molar mass.

Columns and labels:
Streptococcus pneumoniae [1] = test: Antibacterial activity against Streptococcus pneumoniae M306 overexpressing patA, patB and inactivated patB with single mutation by standardized agar doubling dilution method in presence of 20 ug/ml reserpine efflux pump inhibitor; format: functional
Method in brief: (§1)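 MICs determined by BSAC standardized agar doubling dilution. Strains were grown in brain heart infusion broth for 24 h at 37°C in 5% CO2. Inhibitor arms had reserpine at 20 μg/ml or sodium orthovanadate at 50 μM in the agar. Mutants were made by transforming magellan2 insertion amplimers into clinical isolates and selecting on spectinomycin 100 mg/liter, with a no-DNA spontaneous-mutation control.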

Streptococcus pneumoniae [2] = test: Antibacterial activity against fluoroquinolone-resistant Streptococcus pneumoniae M79 FQ-R overexpressing patA, patB by standardized agar doubling dilution method in presence of 50 uM sodium orthovanadate efflux pump inhibitor; format: functional
Method in brief: (§2)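 Clinical S. pneumoniae isolates grown in BHI broth 24 h at 37°C in 5% CO2. MICs by agar doubling dilution per BSAC guidelines, alone or with efflux inhibitor reserpine (20 μg/ml) or sodium orthovanadate (50 μM). Synergy defined as ≥2-dilution MIC reduction in presence of inhibitor.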

Streptococcus pneumoniae [3] = test: Antibacterial activity against fluoroquinolone, dye-resistant Streptococcus pneumoniae M87 overexpressing patA, patB by standardized agar doubling dilution method; format: functional
Method in brief: (§3)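 MIC by agar doubling dilution following BSAC guidelines. Strains grown in brain heart infusion broth 24 h at 37°C in 5% CO2. Where an efflux pump inhibitor applies, MIC redetermined with reserpine at 20 μg/ml or sodium orthovanadate at 50 μM. Synergy taken as a fall in MIC of ≥2 dilutions with inhibitor present. Dye resistance defined relative to R6 (both dyes ≥2 dilutions higher).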

Streptococcus pneumoniae [4] = test: Antibacterial activity against Streptococcus pneumoniae M298 overexpressing patA, patB and inactivated patA with single mutation by standardized agar doubling dilution method; format: functional; method in brief: as §1
Streptococcus pneumoniae [5] = test: Antibacterial activity against wild type Streptococcus pneumoniae M4 NCTC 7465 type 1 by standardized agar doubling dilution method in presence of 50 uM sodium orthovanadate efflux pump inhibitor; format: functional
Streptococcus pneumoniae [6] = test: Antibacterial activity against Streptococcus pneumoniae M45B overexpressing patA, patB and inactivated patB with single mutation by standardized agar doubling dilution method; format: functional
Method in brief: (§4)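 MICs were determined by agar doubling dilution following BSAC guidelines, with no efflux inhibitor. Strains were grown in brain heart infusion broth for 24 h at 37°C in 5% CO2. Species identity was confirmed by Gram stain, optochin sensitivity and capsule test. Control strain R6 was tested alongside.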

Streptococcus pneumoniae [7] = test: Antibacterial activity against fluoroquinolone, dye-resistant Streptococcus pneumoniae M87 overexpressing patA, patB by standardized agar doubling dilution method in presence of 50 uM sodium orthovanadate efflux pump inhibitor; format: functional; method in brief: as §3
Streptococcus pneumoniae [8] = test: Antibacterial activity against Streptococcus pneumoniae M308 overexpressing patA, patB and inactivated patB with single mutation by standardized agar doubling dilution method in presence of 50 uM sodium orthovanadate efflux pump inhibitor; format: functional; method in brief: as §1
Streptococcus pneumoniae [9] = test: Antibacterial activity against fluoroquinolone, dye-resistant Streptococcus pneumoniae M45 overexpressing patA, patB by standardized agar doubling dilution method in presence of 50 uM sodium orthovanadate efflux pump inhibitor; format: functional; method in brief: as §3
Streptococcus pneumoniae [10] = test: Antibacterial activity against Streptococcus pneumoniae M311B overexpressing patA, patB and inactivated patB with single mutation by standardized agar doubling dilution method in presence of 20 ug/ml reserpine efflux pump inhibitor; format: functional; method in brief: as §1
Streptococcus pneumoniae [11] = test: Antibacterial activity against fluoroquinolone, dye-resistant Streptococcus pneumoniae M296 overexpressing patA, patB by standardized agar doubling dilution method in presence of 50 uM sodium orthovanadate efflux pump inhibitor; format: functional; method in brief: as §3
Streptococcus pneumoniae [12] = test: Antibacterial activity against Streptococcus pneumoniae M298 overexpressing patA, patB and inactivated patA with single mutation by standardized agar doubling dilution method
Streptococcus pneumoniae [13] = test: Antibacterial activity against Streptococcus pneumoniae M87A overexpressing patA, patB and inactivated patA with single mutation by standardized agar doubling dilution method; format: functional; method in brief: as §4
Streptococcus pneumoniae [14] = test: Antibacterial activity against fluoroquinolone-resistant Streptococcus pneumoniae M83 FQ-R overexpressing patA, patB by standardized agar doubling dilution method in presence of 20 ug/ml reserpine efflux pump inhibitor; format: functional; method in brief: as §2
Streptococcus pneumoniae [15] = test: Antibacterial activity against Streptococcus pneumoniae M319 overexpressing patA, patB and inactivated patB with single mutation by standardized agar doubling dilution method; format: functional; method in brief: as §4
Streptococcus pneumoniae [16] = test: Antibacterial activity against Streptococcus pneumoniae M315 overexpressing patA, patB and inactivated patA with single mutation by standardized agar doubling dilution method in presence of 50 uM sodium orthovanadate efflux pump inhibitor; format: functional
Method in brief: (§5)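 MICs were determined by BSAC agar doubling dilution in the presence of sodium orthovanadate at 50 μM. Cultures were grown in BHI broth for 24 h at 37°C in 5% CO2, with R6 as control. Synergy was defined as an MIC reduction of ≥2 dilutions with the inhibitor present.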

Streptococcus pneumoniae [17] = test: Antibacterial activity against Streptococcus pneumoniae M298 overexpressing patA, patB and inactivated patA with single mutation by standardized agar doubling dilution method in presence of 20 ug/ml reserpine efflux pump inhibitor
Streptococcus pneumoniae [18] = test: Antibacterial activity against Streptococcus pneumoniae M311B overexpressing patA, patB and inactivated patB with single mutation by standardized agar doubling dilution method in presence of 50 uM sodium orthovanadate efflux pump inhibitor; format: functional; method in brief: as §1
Streptococcus pneumoniae [19] = test: Antibacterial activity against Streptococcus pneumoniae M318 overexpressing patA, patB and inactivated patA with single mutation by standardized agar doubling dilution method in presence of 50 uM sodium orthovanadate efflux pump inhibitor; format: functional; method in brief: as §5
Streptococcus pneumoniae [20] = test: Antibacterial activity against Streptococcus pneumoniae M304 overexpressing patA, patB and inactivated patA with single mutation by standardized agar doubling dilution method; format: functional; method in brief: as §1
Streptococcus pneumoniae [21] = test: Antibacterial activity against fluoroquinolone-resistant Streptococcus pneumoniae M97 FQ-R overexpressing patA, patB by standardized agar doubling dilution method; format: functional
Method in brief: (§6)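 MIC by agar doubling dilution per BSAC guidelines; strains pregrown in brain heart infusion broth 24 h, 37°C, 5% CO2. MICs measured alone and with efflux pump inhibitors reserpine (20 μg/ml) or sodium orthovanadate (50 μM); synergy defined as ≥2-dilution MIC reduction in presence of inhibitor.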

Streptococcus pneumoniae [22] = test: Antibacterial activity against Streptococcus pneumoniae M304 overexpressing patA, patB and inactivated patA with single mutation by standardized agar doubling dilution method in presence of 50 uM sodium orthovanadate efflux pump inhibitor; format: functional; method in brief: as §1
Streptococcus pneumoniae [23] = test: Antibacterial activity against fluoroquinolone-resistant Streptococcus pneumoniae M83 FQ-R overexpressing patA, patB by standardized agar doubling dilution method in presence of 50 uM sodium orthovanadate efflux pump inhibitor; format: functional; method in brief: as §6
Streptococcus pneumoniae [24] = test: Antibacterial activity against Streptococcus pneumoniae M298 overexpressing patA, patB and inactivated patA with single mutation by standardized agar doubling dilution method in presence of 50 uM sodium orthovanadate efflux pump inhibitor
Streptococcus pneumoniae [25] = test: Antibacterial activity against fluoroquinolone, dye-resistant Streptococcus pneumoniae M87 overexpressing patA, patB by standardized agar doubling dilution method in presence of 20 ug/ml reserpine efflux pump inhibitor; format: functional; method in brief: as §3
Streptococcus pneumoniae [26] = test: Antibacterial activity against Streptococcus pneumoniae M307 overexpressing patA, patB and inactivated patB with single mutation by standardized agar doubling dilution method in presence of 20 ug/ml reserpine efflux pump inhibitor; format: functional; method in brief: as §1

| SMILES | MIC (Streptococcus pneumoniae [1]) [µg/mL] | MIC (Streptococcus pneumoniae [2]) [µg/mL] | MIC (Streptococcus pneumoniae [3]) [µg/mL] | MIC (Streptococcus pneumoniae [4]) [µg/mL] | MIC (Streptococcus pneumoniae [5]) [µg/mL] | MIC (Streptococcus pneumoniae [6]) [µg/mL] | MIC (Streptococcus pneumoniae [7]) [µg/mL] | MIC (Streptococcus pneumoniae [8]) [µg/mL] | MIC (Streptococcus pneumoniae [9]) [µg/mL] | MIC (Streptococcus pneumoniae [10]) [µg/mL] | MIC (Streptococcus pneumoniae [11]) [µg/mL] | MIC (Streptococcus pneumoniae [12]) [µg/mL] | MIC (Streptococcus pneumoniae [13]) [µg/mL] | MIC (Streptococcus pneumoniae [14]) [µg/mL] | MIC (Streptococcus pneumoniae [15]) [µg/mL] | MIC (Streptococcus pneumoniae [16]) [µg/mL] | MIC (Streptococcus pneumoniae [17]) [µg/mL] | MIC (Streptococcus pneumoniae [18]) [µg/mL] | MIC (Streptococcus pneumoniae [19]) [µg/mL] | MIC (Streptococcus pneumoniae [20]) [µg/mL] | other results |
| --- | --- | --- | --- | --- | --- | --- | --- | --- | --- | --- | --- | --- | --- | --- | --- | --- | --- | --- | --- | --- | --- |
| O=C(O)c1cn(C2CC2)c2cc(N3CCNCC3)c(F)cc2c1=O [CIPROFLOXACIN] | 4 | 16 | 32 (≈ 96.6 µM) | 8 (≈ 24.1 µM) | 1 | 1 (≈ 3.02 µM) | 16 | 0.12 | 1 | 4 | 8 | 8 (≈ 24.1 µM) | 8 (≈ 24.1 µM) | 64 | 16 (≈ 48.3 µM) | 0.12 | 8 | 4 | 16 | 4 (≈ 12.1 µM) | MIC (Streptococcus pneumoniae [21]): 8 µg/mL (≈ 24.1 µM); MIC (Streptococcus pneumoniae [22]): 2 µg/mL; MIC (Streptococcus pneumoniae [23]): 1 µg/mL; MIC (Streptococcus pneumoniae [24]): 8 µg/mL; MIC (Streptococcus pneumoniae [25]): 8 µg/mL; MIC (Streptococcus pneumoniae [26]): 8 µg/mL |
| CC[n+]1c(-c2ccccc2)c2cc(N)ccc2c2ccc(N)cc21.[Br-] [HOMIDIUM BROMIDE] | 0.5 | 0.5 | 4 | 0.5 | 0.3 | 0.5 | 1 | 0.5 | 1 | 0.5 | 2 | 0.5 | 0.5 | 4 | 0.5 | 0.25 | 0.5 | 8 | 0.5 | 0.5 | MIC (Streptococcus pneumoniae [21]): 4 µg/mL; MIC (Streptococcus pneumoniae [22]): 0.25 µg/mL; MIC (Streptococcus pneumoniae [23]): 4 µg/mL; MIC (Streptococcus pneumoniae [24]): 0.5 µg/mL; MIC (Streptococcus pneumoniae [25]): 0.5 µg/mL; MIC (Streptococcus pneumoniae [26]): 0.5 µg/mL |
